For data set [1], the target named is T1, Transient receptor potential cation channel subfamily M member 5 (Homo sapiens, UniProt Q9NZQ8).
T1 sequence (Q9NZQ8 whole entry): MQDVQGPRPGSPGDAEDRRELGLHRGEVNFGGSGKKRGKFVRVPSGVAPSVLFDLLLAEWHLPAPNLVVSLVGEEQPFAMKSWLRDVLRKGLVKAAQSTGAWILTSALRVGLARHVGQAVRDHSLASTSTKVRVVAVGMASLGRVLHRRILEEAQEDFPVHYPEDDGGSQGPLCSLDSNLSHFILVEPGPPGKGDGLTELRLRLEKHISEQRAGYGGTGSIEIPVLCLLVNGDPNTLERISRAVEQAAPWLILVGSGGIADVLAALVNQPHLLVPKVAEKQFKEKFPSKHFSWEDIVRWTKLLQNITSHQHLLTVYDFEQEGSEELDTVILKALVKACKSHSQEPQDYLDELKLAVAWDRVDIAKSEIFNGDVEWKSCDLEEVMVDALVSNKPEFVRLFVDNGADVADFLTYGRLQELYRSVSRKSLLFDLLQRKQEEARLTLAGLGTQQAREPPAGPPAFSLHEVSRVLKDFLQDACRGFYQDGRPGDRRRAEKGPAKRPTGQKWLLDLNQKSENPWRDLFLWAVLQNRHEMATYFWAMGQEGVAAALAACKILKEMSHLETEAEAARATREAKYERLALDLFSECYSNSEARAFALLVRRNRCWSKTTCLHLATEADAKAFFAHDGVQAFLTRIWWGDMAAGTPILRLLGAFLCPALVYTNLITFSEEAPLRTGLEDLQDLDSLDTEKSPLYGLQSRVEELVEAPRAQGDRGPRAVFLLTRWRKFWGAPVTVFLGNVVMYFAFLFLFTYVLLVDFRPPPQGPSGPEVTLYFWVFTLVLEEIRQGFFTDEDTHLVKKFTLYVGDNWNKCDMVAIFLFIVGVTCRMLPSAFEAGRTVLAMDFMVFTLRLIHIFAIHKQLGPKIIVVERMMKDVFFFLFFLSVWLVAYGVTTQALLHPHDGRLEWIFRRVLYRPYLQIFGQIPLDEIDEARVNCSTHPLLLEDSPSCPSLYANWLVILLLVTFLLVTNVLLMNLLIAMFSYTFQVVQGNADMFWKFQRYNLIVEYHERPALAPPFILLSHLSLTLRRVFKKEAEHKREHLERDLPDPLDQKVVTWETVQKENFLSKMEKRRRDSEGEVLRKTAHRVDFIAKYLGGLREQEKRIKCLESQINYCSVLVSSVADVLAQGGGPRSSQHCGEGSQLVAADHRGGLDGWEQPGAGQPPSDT
The experiment in a line: Agonist activity at human TRPM5 expressed in CHO-K1 cells maintained at 80 mV final holding potential by syncroPatch assay. Type of data set: cell-based. In outline: (§1)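 SyncroPatch 384 whole-cell recording at rt on CHO-K1 cells stably expressing human or mouse TRPM5. Intracellular solution had 2 mM Na-ATP and 5 μM free Ca2+. Cumulative doses 0.03–31.6 μM in 0.5% DMSO, 150 s each after 180 s vehicle. Current measured at the end of the +80 mV step, normalized to vehicle; pEC50 is the mean of ≥2 independent experiments.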
(The patch-clamp technique gives a direct electrical read-out from membranes.)

Data set [2] has as its target T1, Transient receptor potential cation channel subfamily M member 5. Nature of the data set: Agonist activity at human TRPM5 expressed in CHO-K1 cells maintained at 80 mV final holding potential by QPatch HTX assay. Type of data set: cell-based. Put shortly: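 Whole-cell QPatch HTX recording at rt on CHO-K1 cells with stable hTRPM5. Pipette solution HEDTA-buffered to 1 μM free Ca2+, pH 7.2. Cells held at 0 mV; 0.1 Hz protocol with steps to −80/+80 mV and a ramp. Current taken at the end of the first +80 mV step, no leak subtraction. Increase expressed relative to vehicle current (100%).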

The target in data set [3] is Transient receptor potential cation channel subfamily A member 1 (Homo sapiens, UniProt O75762). The experiment in a line: Agonist activity at human TRPA1 expressed in HEK cells assessed as increase in menthol-induced intracellular calcium level incubated for 2 hrs by FLIPR assay. Type of data set: cell-based. In outline:
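HEK cells stably expressing hTRPA1, plated at 20,000/well 24 h ahead, loaded with calcium-6 dye plus 2.5 mM probenecid for 2 h at 37 °C. First FLIPR addition: 11-point 1:3 concentration series, read for 5 min, scaled to (−)menthol 1 mM final (100% control); pEC50 fitted. Final DMSO 0.5%; run at 37 °C.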
For orientation: A change in cytosolic calcium serves as a functional read-out for many receptors and channels.

Data set [4] concerns the target Transient receptor potential cation channel subfamily V member 4 (Homo sapiens, UniProt Q9HBA0). Nature of the data set: Agonist activity at human TRPV4 expressed in HEK cells assessed as increase in GSK1016790A-induced intracellular calcium level measured after 1 hr by FLIPR assay. Type of data set: cell-based.
Data set [5] addresses Transient receptor potential cation channel subfamily V member 1 (Homo sapiens, UniProt Q8NER1). Nature of the data set: Agonist activity at human TRPV1 expressed in CHO cells assessed as increase in capsaicin-induced intracellular calcium level measured after 1 hr by FLIPR assay. Type of data set: cell-based. Put shortly:
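CHO cells stably expressing hTRPV1, plated at 10,000/well 24 h before the assay. Loaded with calcium-6 dye plus 2.5 mM probenecid for 1 h at 37 °C and 1 h at rt. FLIPR dual-addition protocol; agonist potency derived as pEC50.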

Data set [6] concerns the target Transient receptor potential cation channel subfamily M member 8 (Homo sapiens, UniProt Q7Z2W7). Nature of the data set: Agonist activity at human TRPM8 expressed in HEK cells assessed as increase in menthol-induced intracellular calcium level measured after 1 hr by FLIPR assay. Type of data set: cell-based. In outline:
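HEK cells with stable hTRPM8, 20,000/well on poly-D-lysine plates 24 h ahead. Loaded with calcium-6 dye and 2.5 mM probenecid, 1 h at 37 °C then 1 h at rt. First-addition calcium rise scaled to (−)menthol 100 μM final (100% control); pEC50 derived from the concentration–response. Final DMSO 0.5%; assay at rt.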

A short description of data set [7]: Efflux ratio of apparent permeability across basolateral to apical over apical to basolateral membrane in human Caco-2 cells incubated for 30 mins by LC-MS/MS analysis. Type of data set: ADME, cell-based. (Caco-2 monolayers are a common model of the intestinal barrier.)
A short description of data set [8]: Apparent permeability across apical to basolateral membrane in human Caco-2 cells incubated for 30 mins by LC-MS/MS analysis. Type of data set: ADME, cell-based.
For data set [9], the target named is T2, Transient receptor potential cation channel subfamily M member 5 (Mus musculus, UniProt Q9JJH7).
T2 sequence (Q9JJH7 whole entry): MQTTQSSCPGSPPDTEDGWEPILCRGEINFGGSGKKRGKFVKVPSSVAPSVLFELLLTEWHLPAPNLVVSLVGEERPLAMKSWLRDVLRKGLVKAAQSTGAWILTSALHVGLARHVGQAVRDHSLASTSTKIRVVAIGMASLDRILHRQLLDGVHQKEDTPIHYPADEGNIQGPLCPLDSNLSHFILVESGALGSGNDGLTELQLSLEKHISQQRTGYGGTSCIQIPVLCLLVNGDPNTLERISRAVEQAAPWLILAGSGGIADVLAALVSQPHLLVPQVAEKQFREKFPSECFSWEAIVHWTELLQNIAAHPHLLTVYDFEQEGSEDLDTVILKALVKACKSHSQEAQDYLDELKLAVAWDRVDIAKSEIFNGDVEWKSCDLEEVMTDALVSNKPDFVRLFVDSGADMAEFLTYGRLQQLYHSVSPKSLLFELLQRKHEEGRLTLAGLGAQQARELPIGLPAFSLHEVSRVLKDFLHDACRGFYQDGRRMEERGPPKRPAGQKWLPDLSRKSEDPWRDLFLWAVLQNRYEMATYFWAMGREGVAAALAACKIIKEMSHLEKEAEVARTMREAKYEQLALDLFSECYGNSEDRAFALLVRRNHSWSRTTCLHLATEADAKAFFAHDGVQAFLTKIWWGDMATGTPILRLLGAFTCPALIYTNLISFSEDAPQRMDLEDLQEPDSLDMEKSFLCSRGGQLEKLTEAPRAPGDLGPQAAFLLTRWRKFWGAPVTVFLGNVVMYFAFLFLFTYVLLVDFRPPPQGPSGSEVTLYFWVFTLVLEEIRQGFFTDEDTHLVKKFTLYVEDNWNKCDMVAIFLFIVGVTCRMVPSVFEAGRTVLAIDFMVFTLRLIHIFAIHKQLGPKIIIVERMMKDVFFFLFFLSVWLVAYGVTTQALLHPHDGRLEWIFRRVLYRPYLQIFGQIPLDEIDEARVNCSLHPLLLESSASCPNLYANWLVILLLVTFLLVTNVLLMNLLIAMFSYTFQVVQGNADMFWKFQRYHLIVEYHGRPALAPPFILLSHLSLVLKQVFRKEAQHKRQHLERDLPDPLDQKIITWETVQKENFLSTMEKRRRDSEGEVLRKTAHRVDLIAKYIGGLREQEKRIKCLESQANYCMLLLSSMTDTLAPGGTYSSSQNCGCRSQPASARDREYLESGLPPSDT
Nature of the data set: Agonist activity at mouse TRPM5 expressed in CHO-K1 cells maintained at 80 mV final holding potential by syncroPatch assay. Type of data set: cell-based. In outline:
as §1

The nature of data set [10]: Intrinsic clearance in human liver microsomes assessed per mg protein incubated up to 30 mins in presence of NADPH by LC-MS/MS analysis. Type of data set: ADME, Microsome. The following applies: […].
Data set [11] can be described thus: Intrinsic clearance in mouse liver microsomes assessed per mg protein incubated up to 30 mins in presence of NADPH by LC-MS/MS analysis. Type of data set: ADME, Microsome. The note with it: […].
Data set [12] is described as follows: Solubility of the compound in phospahte-buffered saline buffer at pH 7.4 incubated for 2 hrs by HPLC/UV analysis. Type of data set: physicochemical. The note with it: phosphate-buffered saline.
Data set [13] deals with Transient receptor potential cation channel subfamily M member 4 (Homo sapiens, UniProt Q8TD43). The experiment in a line: Agonist activity at human TRPM4 expressed in CHO cells assessed as change in membrane potential by FLIPR assay.
Transient receptor potential cation channel subfamily M member 4, sequence (Q8TD43 whole entry): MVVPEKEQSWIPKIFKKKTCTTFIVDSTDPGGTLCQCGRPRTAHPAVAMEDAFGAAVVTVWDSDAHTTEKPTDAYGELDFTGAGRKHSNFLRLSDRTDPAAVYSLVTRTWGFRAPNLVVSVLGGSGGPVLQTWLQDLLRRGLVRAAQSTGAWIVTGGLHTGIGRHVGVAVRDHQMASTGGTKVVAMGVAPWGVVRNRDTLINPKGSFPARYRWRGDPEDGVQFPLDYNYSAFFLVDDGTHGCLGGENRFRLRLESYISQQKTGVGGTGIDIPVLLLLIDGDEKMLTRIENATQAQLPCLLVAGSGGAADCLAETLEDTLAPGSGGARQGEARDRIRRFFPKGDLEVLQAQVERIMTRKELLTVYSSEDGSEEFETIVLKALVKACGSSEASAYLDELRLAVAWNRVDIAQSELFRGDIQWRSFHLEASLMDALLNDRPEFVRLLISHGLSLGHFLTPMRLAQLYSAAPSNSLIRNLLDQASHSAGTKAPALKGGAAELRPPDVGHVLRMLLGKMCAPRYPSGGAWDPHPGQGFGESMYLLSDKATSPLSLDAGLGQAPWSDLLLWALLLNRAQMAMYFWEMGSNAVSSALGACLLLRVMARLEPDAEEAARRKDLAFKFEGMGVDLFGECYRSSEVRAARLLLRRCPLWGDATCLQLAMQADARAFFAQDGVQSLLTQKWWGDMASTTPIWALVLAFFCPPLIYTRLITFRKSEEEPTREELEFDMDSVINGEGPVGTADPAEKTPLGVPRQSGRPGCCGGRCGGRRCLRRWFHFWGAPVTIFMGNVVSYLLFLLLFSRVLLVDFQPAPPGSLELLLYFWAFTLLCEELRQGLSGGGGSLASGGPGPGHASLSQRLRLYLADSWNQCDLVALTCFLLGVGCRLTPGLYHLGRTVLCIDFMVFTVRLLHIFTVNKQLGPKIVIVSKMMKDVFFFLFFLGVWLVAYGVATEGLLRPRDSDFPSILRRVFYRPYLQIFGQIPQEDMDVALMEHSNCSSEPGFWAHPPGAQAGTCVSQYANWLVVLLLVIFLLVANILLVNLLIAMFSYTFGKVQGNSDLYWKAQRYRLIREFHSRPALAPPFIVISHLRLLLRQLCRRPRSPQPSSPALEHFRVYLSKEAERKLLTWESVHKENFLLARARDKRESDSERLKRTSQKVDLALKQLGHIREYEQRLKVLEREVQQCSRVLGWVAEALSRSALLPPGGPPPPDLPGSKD

≈ marks a conversion by molar mass, not a printed value.

The values that follow come from ChEMBL document CHEMBL4823260, “From High-Throughput Screening to Target Validation: Benzo[d]isothiazoles as Potent and Selective Agonists of Human Transient Receptor Potential Cation Channel Subfamily M Member 5 Possessing In Vivo Gastrointestinal Prokinetic Activity in Rodents” (J Med Chem, 2021).

Transient receptor potential cation channel subfamily A member 1, sequence (O75762 whole entry): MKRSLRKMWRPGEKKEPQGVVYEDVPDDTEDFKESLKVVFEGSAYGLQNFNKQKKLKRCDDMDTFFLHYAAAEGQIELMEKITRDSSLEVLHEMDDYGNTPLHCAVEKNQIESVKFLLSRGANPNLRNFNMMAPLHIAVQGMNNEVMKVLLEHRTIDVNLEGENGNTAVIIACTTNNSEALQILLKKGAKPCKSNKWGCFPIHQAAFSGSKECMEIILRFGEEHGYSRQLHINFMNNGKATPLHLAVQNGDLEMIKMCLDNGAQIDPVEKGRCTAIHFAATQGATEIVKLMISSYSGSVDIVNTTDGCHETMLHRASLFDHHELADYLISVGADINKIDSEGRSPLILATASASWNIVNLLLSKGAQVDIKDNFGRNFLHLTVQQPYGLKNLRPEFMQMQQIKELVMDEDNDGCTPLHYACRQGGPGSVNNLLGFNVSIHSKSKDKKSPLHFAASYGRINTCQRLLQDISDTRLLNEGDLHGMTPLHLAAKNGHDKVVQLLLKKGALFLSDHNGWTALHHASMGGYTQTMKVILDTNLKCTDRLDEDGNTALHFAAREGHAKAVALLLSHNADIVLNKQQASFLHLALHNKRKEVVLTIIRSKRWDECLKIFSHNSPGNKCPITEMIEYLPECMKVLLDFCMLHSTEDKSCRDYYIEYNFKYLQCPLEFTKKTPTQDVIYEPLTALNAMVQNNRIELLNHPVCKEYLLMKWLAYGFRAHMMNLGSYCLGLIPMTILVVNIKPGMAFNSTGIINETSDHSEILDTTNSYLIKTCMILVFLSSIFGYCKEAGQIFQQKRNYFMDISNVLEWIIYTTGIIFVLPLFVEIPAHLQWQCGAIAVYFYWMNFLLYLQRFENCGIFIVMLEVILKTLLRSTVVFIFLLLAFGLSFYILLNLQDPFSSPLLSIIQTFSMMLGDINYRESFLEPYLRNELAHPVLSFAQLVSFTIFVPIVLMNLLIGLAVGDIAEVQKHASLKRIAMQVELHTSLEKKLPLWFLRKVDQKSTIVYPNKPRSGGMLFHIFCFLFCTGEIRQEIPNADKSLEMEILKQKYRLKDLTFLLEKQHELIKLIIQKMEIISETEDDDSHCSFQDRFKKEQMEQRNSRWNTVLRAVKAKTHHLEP
Transient receptor potential cation channel subfamily V member 4, sequence (Q9HBA0 whole entry): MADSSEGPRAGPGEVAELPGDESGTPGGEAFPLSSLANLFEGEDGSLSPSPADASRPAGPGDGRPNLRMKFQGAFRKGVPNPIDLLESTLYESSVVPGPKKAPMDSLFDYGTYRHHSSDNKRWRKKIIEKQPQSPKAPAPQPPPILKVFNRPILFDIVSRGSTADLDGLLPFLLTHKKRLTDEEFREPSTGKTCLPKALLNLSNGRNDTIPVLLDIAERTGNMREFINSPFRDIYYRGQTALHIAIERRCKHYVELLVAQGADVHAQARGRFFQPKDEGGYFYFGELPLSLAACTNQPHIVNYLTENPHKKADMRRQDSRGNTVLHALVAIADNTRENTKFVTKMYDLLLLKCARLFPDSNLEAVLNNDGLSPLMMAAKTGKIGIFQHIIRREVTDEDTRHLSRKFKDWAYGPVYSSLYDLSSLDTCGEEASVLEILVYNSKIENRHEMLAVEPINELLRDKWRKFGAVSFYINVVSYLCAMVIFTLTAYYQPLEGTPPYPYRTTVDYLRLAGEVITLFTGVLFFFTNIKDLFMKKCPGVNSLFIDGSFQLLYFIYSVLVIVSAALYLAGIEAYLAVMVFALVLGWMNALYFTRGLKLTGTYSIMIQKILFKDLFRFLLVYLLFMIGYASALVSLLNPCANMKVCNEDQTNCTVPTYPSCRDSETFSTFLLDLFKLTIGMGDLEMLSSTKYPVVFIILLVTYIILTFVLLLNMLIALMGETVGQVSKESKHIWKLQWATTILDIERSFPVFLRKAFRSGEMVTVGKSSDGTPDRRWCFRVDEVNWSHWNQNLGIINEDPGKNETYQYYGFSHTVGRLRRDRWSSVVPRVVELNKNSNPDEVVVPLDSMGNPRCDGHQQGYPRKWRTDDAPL
Transient receptor potential cation channel subfamily M member 8, sequence (Q7Z2W7 whole entry): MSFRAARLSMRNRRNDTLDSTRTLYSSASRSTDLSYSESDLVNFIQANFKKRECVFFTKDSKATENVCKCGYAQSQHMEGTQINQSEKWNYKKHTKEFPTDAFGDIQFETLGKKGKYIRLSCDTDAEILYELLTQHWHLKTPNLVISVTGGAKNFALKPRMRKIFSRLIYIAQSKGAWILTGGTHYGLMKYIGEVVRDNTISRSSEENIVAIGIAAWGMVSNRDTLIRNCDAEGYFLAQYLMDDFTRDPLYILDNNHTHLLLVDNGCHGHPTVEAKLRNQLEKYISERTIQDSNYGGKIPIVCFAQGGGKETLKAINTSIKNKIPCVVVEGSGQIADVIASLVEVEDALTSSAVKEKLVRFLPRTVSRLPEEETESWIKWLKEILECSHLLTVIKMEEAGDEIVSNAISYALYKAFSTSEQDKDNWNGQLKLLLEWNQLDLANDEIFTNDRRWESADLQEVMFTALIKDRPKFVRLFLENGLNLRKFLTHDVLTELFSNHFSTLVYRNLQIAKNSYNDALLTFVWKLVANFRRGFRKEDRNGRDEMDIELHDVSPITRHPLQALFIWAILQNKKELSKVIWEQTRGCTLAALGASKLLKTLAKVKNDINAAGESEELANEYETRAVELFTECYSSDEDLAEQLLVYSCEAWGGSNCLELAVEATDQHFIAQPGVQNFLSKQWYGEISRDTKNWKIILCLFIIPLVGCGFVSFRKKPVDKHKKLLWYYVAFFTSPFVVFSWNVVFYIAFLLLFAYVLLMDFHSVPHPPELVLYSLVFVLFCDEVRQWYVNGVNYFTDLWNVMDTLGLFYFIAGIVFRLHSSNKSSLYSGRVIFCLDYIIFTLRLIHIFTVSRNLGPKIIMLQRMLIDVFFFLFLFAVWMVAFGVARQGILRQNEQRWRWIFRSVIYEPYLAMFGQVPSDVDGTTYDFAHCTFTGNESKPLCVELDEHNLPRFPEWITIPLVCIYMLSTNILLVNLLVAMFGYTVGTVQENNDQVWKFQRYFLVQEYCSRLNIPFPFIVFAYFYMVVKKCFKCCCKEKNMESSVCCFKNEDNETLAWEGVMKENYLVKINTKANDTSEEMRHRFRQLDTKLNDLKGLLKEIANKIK

As usually defined, the EC50 is the midpoint of the concentration-response curve. Take `Cn1c(Cl)cnc1CNc1ccc(Cl)cc1F`: the EC50 in data set [1] was 4.68 µM; in data set [2], 6.03 µM.
By efflux ratio is commonly meant a quotient of directional permeabilities that is used to spot active efflux. The Papp A→B is how fast a substance crosses the layer from the apical side. The solubility is how much of the substance goes into solution per volume. High values mean much dissolved substance, low ones little dissolved substance. With `Cn1c(Cl)cnc1CNc1ccc2sncc2c1`, the EC50 in data set [3] is greater than 15.8 µM; in data set [4], greater than 15.8 µM; in data set [5], greater than 15.8 µM; in data set [6] it was greater than 15.8 µM; in data set [1], 0.331 µM; in data set [9] it was 0.316 µM. The half-maximal effective concentration (EC50) in data set [13] is greater than 63.1 µM. The efflux ratio at 0.5 h in data set [7] came out at 1.03. In data set [8], the apparent permeability from apical to basolateral (Papp A→B) at 0.5 h was determined as 21.9 ×10⁻⁶ cm/s. The microsomal CLint in data set [10] was determined as 109 µL/min/mg; in [11], 446 µL/min/mg. In [12], the solubility at 2 h worked out at 215 µM (≈ 59.9 µg/mL).
